Laboratory results taken from PubChem BioAssay.
Calls of active or inactive are those of the source.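 The calls were made as follows, unless noted: active = viability at or under a set limit in both replicates, limit being median viability minus 3 SD (cut at about 48% in these data, passing the limit was not always enough); inconclusive = at or under the limit in just one replicate; inactive = at or above the limit in both replicates.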

Legend:
[1] = Her2 expression decrease, cell viability multiplex – SKBR3 breast tumor cells, AlphaScreen, ATP viability, primary screen (AID 461;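 active = Her2 level under about 52% in both replicate screens, with viability over 70% of control, limit read from the data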;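 as to Her2 level: lower value means less Her2 protein in the cells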;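 as to viability: percent of carrier control wells set as 100% viability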); conditions: SKBR3 Her2 protein level, 18-24 h, measured here: SKBR3 viability, ATP luminescence, at 10 µM
[2] = target: Receptor tyrosine-protein kinase erbB-2 (Homo sapiens) (UniProt P04626); experiment: as above; conditions: 18-24 h, at 10 µM, stronger effect = lower value
Receptor tyrosine-protein kinase erbB-2 (Homo sapiens), sequence (P04626 whole entry, looked up): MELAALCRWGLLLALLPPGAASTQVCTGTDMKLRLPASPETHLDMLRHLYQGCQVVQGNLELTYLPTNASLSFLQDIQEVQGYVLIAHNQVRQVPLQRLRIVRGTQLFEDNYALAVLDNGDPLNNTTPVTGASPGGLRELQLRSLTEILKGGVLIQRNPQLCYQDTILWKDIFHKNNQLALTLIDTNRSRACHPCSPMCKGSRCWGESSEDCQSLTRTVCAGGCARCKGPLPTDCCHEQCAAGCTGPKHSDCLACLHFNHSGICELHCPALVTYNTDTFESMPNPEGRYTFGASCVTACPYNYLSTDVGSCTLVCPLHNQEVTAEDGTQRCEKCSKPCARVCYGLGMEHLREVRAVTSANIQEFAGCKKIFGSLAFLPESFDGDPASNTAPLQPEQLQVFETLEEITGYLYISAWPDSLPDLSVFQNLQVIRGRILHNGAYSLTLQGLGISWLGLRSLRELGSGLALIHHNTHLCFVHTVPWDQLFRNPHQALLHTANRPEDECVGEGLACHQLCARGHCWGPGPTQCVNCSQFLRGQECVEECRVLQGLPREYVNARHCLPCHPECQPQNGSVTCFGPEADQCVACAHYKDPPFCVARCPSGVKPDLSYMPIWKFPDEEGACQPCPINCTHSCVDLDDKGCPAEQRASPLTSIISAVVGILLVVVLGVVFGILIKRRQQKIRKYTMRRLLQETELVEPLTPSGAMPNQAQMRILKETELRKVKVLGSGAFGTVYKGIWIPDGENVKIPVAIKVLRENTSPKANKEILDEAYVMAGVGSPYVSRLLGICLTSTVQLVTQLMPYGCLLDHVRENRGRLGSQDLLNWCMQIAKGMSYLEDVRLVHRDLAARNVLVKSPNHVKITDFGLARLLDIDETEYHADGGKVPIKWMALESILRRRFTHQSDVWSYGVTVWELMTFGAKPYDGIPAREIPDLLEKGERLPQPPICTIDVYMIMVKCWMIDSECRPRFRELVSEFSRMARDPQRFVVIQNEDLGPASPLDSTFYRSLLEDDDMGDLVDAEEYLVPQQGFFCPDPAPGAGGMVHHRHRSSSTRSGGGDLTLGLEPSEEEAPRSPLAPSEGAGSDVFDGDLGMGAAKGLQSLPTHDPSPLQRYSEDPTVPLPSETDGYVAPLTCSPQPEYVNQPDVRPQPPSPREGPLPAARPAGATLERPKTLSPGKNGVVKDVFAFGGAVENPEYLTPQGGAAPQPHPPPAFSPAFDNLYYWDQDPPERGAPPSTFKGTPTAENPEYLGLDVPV

[3] = reduced viability of SK-BR-3 breast cancer cells – cell-based, 24 h, human, pilot screen (AID 572;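 active = viability at or below 10% of carrier control in both of two separate runs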;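 also: compound exposure lasted between 18 and 24 h rather than exactly 24 h; 100% = carrier-treated control wells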); conditions: SK-BR-3 viability, CellTiter-Glo luminescence, at 10 µM, stronger effect = lower value
[4] = HUVEC growth inhibition – cell-based, human, primary screen (AID 575;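 active = viability at or below 30% in both replicate assays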;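 also: 100% = median of untreated cell wells with 0.1% DMSO on each plate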); conditions: HUVEC proliferation, CellTiter-Glo luminescence, 72 h; at 10 µM; stronger effect = lower value
Summary of the method: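 Test system: primary human umbilical vein endothelial cells; medium: endothelial basal medium with 2% FBS plus growth supplements; dosing: 10 µM compound only; times: 72 h treatment at 37 °C; signal: CTG luminescence; read-out: % viability relative to median vehicle-well signal on each plate; control set: vehicle and MePR control wells; plate: 384-well, collagen-coated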

[5] = H69AR cell proliferation blockers – human, duplicate replicates, primary screen (AID 580); conditions: H69AR lung tumor cells viability, ATP luminescence, 72 h; at 10 µM; stronger effect = lower value;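 also: 100% = mean luminescence of untreated wells and 0% = no signal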
[6] = MRP1 drug-resistance reversers in H69AR cells – cell-based, doxorubicin co-treatment, pilot screen (AID 601;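 active = viability loss from added drug above about 55%, and viability with drug at most 40%, in both replicates, limit read from the data, passing the limit was not always enough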); conditions: CellTiter-Glo, 72 h, at 10 µM; for differential viability (reversal): stronger effect = higher value
[7] = yeast transport mutant growth inhibition pilot in 384-well plates, post-Golgi transport modulator project (AID 636; in the data active = inhibition above about 31%); conditions: absorbance 615 nm, about 18 h, stronger effect = higher value
[8] = growth suppression of yeast trafficking mutant, preliminary HTS, modulators of trafficking downstream of Golgi apparatus project, 1536-format plate, OD 615 nm (AID 637; in the data active = inhibition above about 30%); conditions: yeast transport mutant growth, absorbance 615 nm, 18 h; stronger effect = higher value
[9] = H69AR cells + 2 uM doxorubicin, measured here: viability with 2 uM doxorubicin, stronger effect = lower value
[10] = H69AR cells, compound alone cytotoxicity

Structure (SMILES) | viability [1] | Her2 level [2] | viability [3] | viability [4] | viability [5] | differential viability (reversal) ([6]; H69AR cells + 2 uM doxorubicin) | viability [6, 9] | viability [6, 10] | inhibition [7] | inhibition [8]
CCN(CC(=O)NCc1cccs1)C(=O)c1cc(S(=O)(=O)N2CCOCC2)ccc1C | 89.5% | 118% (inactive) | 89.5% (inactive) | 98.8% (inactive) | 87.7% (inactive) | -0.58% (inactive) | 88.3% | 87.7% | -4.03% (inactive) | -10% (inactive)
O=C(NCc1cccnc1)c1ccc(Cl)c(Cl)c1 | 89% | 75% (inactive) | 89% (inactive) | 95.2% (inactive) | 96.8% (inactive) | 9.16% (inactive) | 87.7% | 96.8% | -1.33% (inactive) | 3.61% (inactive)
Nc1nnc(SCCOc2ccccc2)s1 | 86.5% | 80% (inactive) | 86.5% (inactive) | 72.1% (inactive) | 97.4% (inactive) | 9.2% (inactive) | 88.2% | 97.4% | -3.82% (inactive) | -2.73% (inactive)
O=C(O)c1ccc2noc(-c3ccccc3)c2c1 | 127% | 106% (inactive) | 127% (inactive) | 86.9% (inactive) | 97.8% (inactive) | 5.36% (inactive) | 92.4% | 97.8% | -4.74% (inactive) | -4% (inactive)
CCOc1cccc(Oc2ccc(C(F)(F)F)cn2)c1 | 99% | 93.5% (inactive) | 99% (inactive) | 99.6% (inactive) | 99.9% (inactive) | 6.58% (inactive) | 93.3% | 99.9% | -7.33% (inactive) | 0.81% (inactive)
CCn1c(SCC(=O)Nc2cc(C)on2)nc2sc3c(c2c1=O)CCCC3 | 91% | 76.5% (inactive) | 91% (inactive) | 84.5% (inactive) | 12.6% (active) | 2.02% (inactive) | 10.6% | 12.6% | -4.93% (inactive) | 7.78% (inactive)
COc1ccccc1-c1coc2c(CN3CCN(CCO)CC3)c(O)ccc2c1=O | 87.5% | 93.5% (inactive) | 87.5% (inactive) | 94.5% (inactive) | 106% (inactive) | 18.9% (inactive) | 87.5% | 106% | -4.27% (inactive) | 0.65% (inactive)
Cn1cccc1-c1nc2ccc(NC(=O)c3ccco3)cc2[nH]1 | 114% | 93% (inactive) | 114% (inactive) | 120% (inactive) | 77% (inactive) | -4.33% (inactive) | 81.4% | 77% | -2.76% (inactive) | -3.65% (inactive)
CCc1nc(N[C@@H](Cc2c[nH]c3ccccc23)C(=O)O)c2oc3ccccc3c2n1 | 100% | 81% (inactive) | 100% (inactive) | 71.7% (inactive) | 82.1% (inactive) | -14.6% (inactive) | 96.7% | 82.1% | -5.07% (inactive) | -3.44% (inactive)
Cn1c(NCc2cccc(Br)c2)nc2ccccc21 | 87% | 86.5% (inactive) | 87% (inactive) | 83.7% (inactive) | 81.1% (inactive) | 7.16% (inactive) | 73.9% | 81.1% | -4.27% (inactive) | -3.87% (inactive)
CC(=O)Nc1ccc(NC(=O)c2cc(C)nn2-c2ccccc2)cc1 | 84% | 116% (inactive) | 84% (inactive) | 89.5% (inactive) | 108% (inactive) | 12.7% (inactive) | 95.5% | 108% | 2.53% (inactive) | -7.9% (inactive)
Cc1[nH]c2c(C)cccc2c(=O)c1Br | 104% | 81% (inactive) | 104% (inactive) | 114% (inactive) | 91.9% (inactive) | 3.28% (inactive) | 88.7% | 91.9% | -6.93% (inactive) | 6.07% (inactive)
CC(C)CC(=O)N1CCN(S(=O)(=O)c2ccc(F)cc2)CC1 | 86.5% | 102% (inactive) | 86.5% (inactive) | 86.5% (inactive) | 94.9% (inactive) | 9.04% (inactive) | 85.8% | 94.9% | 2.56% (inactive) | 27% (inactive)
CCCCCC1CC(CC#CCN2CCOCC2)C(=O)O1 (stereo not given) | 86% | 102% (inactive) | 86% (inactive) | 83.4% (inactive) | 93.8% (inactive) | 1.16% (inactive) | 92.6% | 93.8% | -7.4% (inactive) | -7.78% (inactive)
Cc1ccc(N2C(N)=NC(N)=NC23CCCC3)c(C)c1 | 98.5% | 95% (inactive) | 98.5% (inactive) | 99.8% (inactive) | 106% (inactive) | 20.6% (inactive) | 85% | 106% | -4.68% (inactive) | 1.11% (inactive)
O=C(Nc1cccc(F)c1)N1CC=C(n2c(=O)[nH]c3ccccc32)CC1 | 111% | 86.5% (inactive) | 111% (inactive) | 93.4% (inactive) | 81.9% (inactive) | 5.16% (inactive) | 76.7% | 81.9% | -4.21% (inactive) | 0.91% (inactive)
